From ChEMBL document CHEMBL1142874, “Design and synthesis of anticonvulsants from a combined phthalimide-GABA-anilide and hydrazone pharmacophore” (Eur J Med Chem, 2007)
Activity calls are given as the source filed them. The rule behind the calls is not given here.

What was measured:
Mus musculus [1] = experiment: Anticonvulsant activity against intraperitoneal picrotoxin-induced seizure in Albino CF1 mouse at 30 mg/kg, ip after 0.5 hrs; type: functional, organism-based; design: dose 30 mg/kg
Procedure, shortened: (§1)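 Mice received the test compound by intraperitoneal injection at 30, 100 or 300 mg/kg. They were then challenged with intraperitoneal picrotoxin and scored for anticonvulsant protection 0.5 h or 4 h after dosing. The value recorded is the lowest dose that protected half or more of the mice. A dash means no activity up to 300 mg/kg.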

Mus musculus [2] = experiment: Anticonvulsant activity against subcutaneous pentylenetetrazole-induced seizure in Albino CF1 mouse at 300 mg/kg, ip after 0.5 hrs; type: functional, organism-based; design: dose 300 mg/kg
Procedure, shortened: (§2)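 Test compounds given i.p. to mice at 0.01 mL/g, at 30, 100 or 300 mg/kg. The seizure challenge followed at 0.5 h and at 4 h after dosing. The value recorded is the lowest dose that protected half or more of the mice. Where no activity was seen, the maximum dose given was 300 mg/kg.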

Mus musculus [3] = experiment: Anticonvulsant activity against subcutaneous strychnine-induced seizure in Albino CF1 mouse at 300 mg/kg, ip after 4 hrs; type: functional, organism-based; design: dose 300 mg/kg; procedure, shortened: as §2
Mus musculus [4] = experiment: Anticonvulsant activity against subcutaneous strychnine-induced seizure in Albino CF1 mouse at 100 mg/kg, ip after 0.5 hrs; type: functional, organism-based; design: dose 100 mg/kg; procedure, shortened: as §2
Mus musculus [5] = experiment: Neurotoxicity in Albino CF1 mouse at 100 mg/kg, ip after 0.5 hrs by Rotarod test; type: toxicity, organism-based; design: dose 100 mg/kg, route intraperitoneal; settings: in vivo
Procedure, shortened: (§3)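 Rotarod test in mice pre-trained to stay on the rod for two consecutive 90 s trials. Compounds given i.p. at 30, 100 or 300 mg/kg, with testing at 0.5 h and 4 h. Deficit was scored as failure to keep balance on the rod for 1 min in each of three trials. The value recorded is the lowest dose affecting half or more of the mice.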

Mus musculus [6] = experiment: Neurotoxicity in Albino CF1 mouse at 300 mg/kg, ip after 4 hrs by Rotarod test; type: toxicity, organism-based; design: dose 300 mg/kg, route intraperitoneal; settings: in vivo; procedure, shortened: as §3
Mus musculus [7] = experiment: Anticonvulsant activity in Albino CF1 mouse upto 300 mg/kg, ip in maximal electroshock seizure test; type: functional, organism-based; design: dose 300 mg/kg
Procedure, shortened: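 Mice dosed i.p. (0.01 mL/g) at 30, 100 and 300 mg/kg. Electroshock challenge run 30 min and 4 h after dosing.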

Mus musculus [8] = experiment: Anticonvulsant activity against subcutaneous pentylenetetrazole-induced seizure in Albino CF1 mouse at 100 mg/kg, ip after 4 hrs; type: functional, organism-based; design: dose 100 mg/kg; procedure, shortened: as §2
Mus musculus [9] = experiment: Anticonvulsant activity against intraperitoneal picrotoxin-induced seizure in Albino CF1 mouse at 100 mg/kg, ip after 4 hrs; type: functional, organism-based; design: dose 100 mg/kg; procedure, shortened: as §1
Mus musculus [10] = experiment: Anticonvulsant activity against intraperitoneal picrotoxin-induced seizure in Albino CF1 mouse at 300 mg/kg, ip after 4 hrs; type: functional, organism-based; design: dose 300 mg/kg; procedure, shortened: as §1
Mus musculus [11] = experiment: Anticonvulsant activity against subcutaneous pentylenetetrazole-induced seizure in Albino CF1 mouse at 300 mg/kg, ip after 4 hrs; type: functional, organism-based; design: dose 300 mg/kg; procedure, shortened: as §2
Mus musculus [12] = experiment: Neurotoxicity in Albino CF1 mouse at 30 mg/kg, ip after 0.5 hrs by Rotarod test; type: toxicity, organism-based; design: dose 30 mg/kg, route intraperitoneal; settings: in vivo; procedure, shortened: as §3
Mus musculus [13] = experiment: Anticonvulsant activity against intraperitoneal picrotoxin-induced seizure in Albino CF1 mouse at 300 mg/kg, ip after 0.5 hrs; type: functional, organism-based; design: dose 300 mg/kg; procedure, shortened: as §1
Mus musculus [14] = experiment: Anticonvulsant activity against subcutaneous pentylenetetrazole-induced seizure in Albino CF1 mouse at 30 mg/kg, ip after 0.5 hrs; type: functional, organism-based; design: dose 30 mg/kg; procedure, shortened: as §2
Mus musculus [15] = experiment: Anticonvulsant activity against subcutaneous strychnine-induced seizure in Albino CF1 mouse at 300 mg/kg, ip after 0.5 hrs; type: functional, organism-based; design: dose 300 mg/kg; procedure, shortened: as §2
Mus musculus [16] = experiment: Anticonvulsant activity against subcutaneous pentylenetetrazole-induced seizure in Albino CF1 mouse at 100 mg/kg, ip after 0.5 hrs; type: functional, organism-based; design: dose 100 mg/kg; procedure, shortened: as §2
Mus musculus [17] = experiment: Anticonvulsant activity against intraperitoneal picrotoxin-induced seizure in Albino CF1 mouse at 100 mg/kg, ip after 0.5 hrs; type: functional, organism-based; design: dose 100 mg/kg; procedure, shortened: as §1
Mus musculus [18] = experiment: Neurotoxicity in Albino CF1 mouse at 100 mg/kg, ip after 4 hrs by Rotarod test; type: toxicity, organism-based; design: dose 100 mg/kg, route intraperitoneal; settings: in vivo; procedure, shortened: as §3
Mus musculus [19] = experiment: Anticonvulsant activity against subcutaneous pentylenetetrazole-induced seizure in Albino CF1 mouse at 30 mg/kg, ip after 4 hrs; type: functional, organism-based; design: dose 30 mg/kg; procedure, shortened: as §2
Mus musculus [20] = experiment: Neurotoxicity in Albino CF1 mouse at 300 mg/kg, ip after 0.5 hrs by Rotarod test; type: toxicity, organism-based; design: dose 300 mg/kg, route intraperitoneal; settings: in vivo; procedure, shortened: as §3

Structure (SMILES)	Activity (Mus musculus [1])	Activity (Mus musculus [2])	Activity (Mus musculus [3])	Activity (Mus musculus [4])	Activity (Mus musculus [5])	Activity (Mus musculus [6])	Activity (Mus musculus [7])	Activity (Mus musculus [8])	Activity (Mus musculus [9])	Activity (Mus musculus [10])	Activity (Mus musculus [11])	Activity (Mus musculus [12])	Activity (Mus musculus [13])	Activity (Mus musculus [14])	Activity (Mus musculus [15])	Activity (Mus musculus [16])	Activity (Mus musculus [17])	Activity (Mus musculus [18])	Activity (Mus musculus [19])	Activity (Mus musculus [20])
Cc1cccc(C)c1NC(=O)CCCN1C(=O)c2ccccc2C1=O	Active	inactive	Active	Active	Active	Active	inactive	Active	Active	–	–	–	–	–	–	–	–	–	–	–
O=C(CCCN1C(=O)c2ccccc2C1=O)Nc1ccc(Cl)cc1	–	inactive	Active	Active	–	Active	inactive	–	–	inactive	inactive	Active	Active	–	–	–	–	–	–	–
C/C(=N/NC(=O)CCCN1C(=O)c2ccccc2C1=O)c1ccc(C)cc1	–	–	inactive	–	Active	Not Active	inactive	–	–	inactive	inactive	–	Active	Active	inactive	–	–	–	–	–
Cc1cc(NC(=O)CCCN2C(=O)c3ccccc3C2=O)ccc1Br	–	–	inactive	–	Active	Active	inactive	–	–	Active	inactive	–	–	–	inactive	Active	Active	–	–	–
Cc1c(Cl)cccc1NC(=O)CCCN1C(=O)c2ccccc2C1=O	–	Active	inactive	–	–	–	inactive	–	–	Active	–	–	–	–	Active	–	Active	Active	Active	Active
